Test results published in ChEMBL document CHEMBL4229456, “Salicylic Acid Derivatives Inhibit Oxalate Production in Mouse Hepatocytes with Primary Hyperoxaluria Type 1” (J Med Chem, 2018).

Experiments:
[1] = molecular target: T1, 2-Hydroxyacid oxidase 1 (Mus musculus) (UniProt Q9WU19); assay: Inhibition of glycolate oxidase in C57BL/6 Agxt1-/- mouse hepatocytes using glycolate as substrate assessed as relative oxalate level at 10 uM after 24 hrs; format: cell-based
T1 sequence (whole entry): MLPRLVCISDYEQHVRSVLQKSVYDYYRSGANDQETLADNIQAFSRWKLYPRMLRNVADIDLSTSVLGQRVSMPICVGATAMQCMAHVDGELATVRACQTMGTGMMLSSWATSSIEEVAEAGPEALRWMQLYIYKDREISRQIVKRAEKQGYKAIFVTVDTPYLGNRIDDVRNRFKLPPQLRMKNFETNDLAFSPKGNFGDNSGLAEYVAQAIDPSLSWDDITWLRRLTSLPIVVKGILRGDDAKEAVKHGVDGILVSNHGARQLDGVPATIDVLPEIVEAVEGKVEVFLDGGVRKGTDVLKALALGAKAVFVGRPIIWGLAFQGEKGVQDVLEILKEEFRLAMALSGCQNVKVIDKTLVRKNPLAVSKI
In short: (§1)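 Primary Agxt1-/- mouse hepatocytes in 6-well plates, serum-free Williams E with 5 mM glycolate, treated with 10 µM compound. Excreted oxalate measured 24 h later by oxalate oxidase–HRP colorimetric kit (595 nm) and expressed relative to untreated control. Mean ± SD, n = 3, one-way ANOVA.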

[2] = molecular target: T1, 2-Hydroxyacid oxidase 1 (Mus musculus); assay: Inhibition of mouse recombinant glycolate oxidase expressed in Escherichia coli at 25 uM using glycolate as substrate after 1 min by sulfonated DCIP dye-based assay relative to control
2-Hydroxyacid oxidase 1 [3] = molecular target: T2, 2-Hydroxyacid oxidase 1 (Mus musculus, UniProt Q9WU19); assay: Inhibition of mouse recombinant glycolate oxidase expressed in Escherichia coli using glycolate as substrate by sulfonated DCIP dye-based assay
T2 sequence (Q9WU19 whole entry): T1 sequence (whole entry)
In short: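 Purified recombinant mGO (10 µL at 0.1 µg/µL) with saturating glycolate (22.2 mM) in 50 mM potassium phosphate pH 7. Compound at 0.2 µM–0.2 mM; H2O2 detected by HRP-coupled sulfonated DCIP/4-aminoantipyrine dye at 515 nm. IC50 from nonlinear dose-response fitting.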

[4] = molecular target: T1, 2-Hydroxyacid oxidase 1 (Mus musculus); assay: Inhibition of glycolate oxidase in C57BL/6 Agxt1-/- mouse hepatocytes using glycolate as substrate assessed as reduction in oxalate production at 10 uM after 24 hrs; format: cell-based; in short: as §1
2-Hydroxyacid oxidase 1 [5] = molecular target: T2, 2-Hydroxyacid oxidase 1; assay: Inhibition of glycolate oxidase in mouse Agxt1-/- hepatocytes using glycolate as substrate assessed as reduction in oxalate production after 24 hrs by sulfonated-DCIP dye-based assay; format: cell-based
2-Hydroxyacid oxidase 1 [6] = molecular target: T2, 2-Hydroxyacid oxidase 1; assay: Inhibition of mouse N-terminal His-tagged glycolate oxidase expressed in BL21(DE3) Escherichia coli using glycolate as substrate by Cornish-Bowden plot analysis
In short: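 Recombinant mouse GO came from E. coli carrying a pET15b Hao1 vector and was purified by affinity chromatography. Glycolate oxidation was run in 50 mM potassium phosphate pH 7. H2O2 was coupled through HRP with sulfonated DCIP/4-aminoantipyrine and read at 515 nm. Inhibitor and substrate concentrations were varied at constant enzyme, and Ki was taken from the line intersection in Cornish-Bowden and Dixon plots.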

Mus musculus = assay: Reduction in urine oxalate levels in Agxt1-/- mouse model at 110 mg/kg administered via oral gavage measured after 24 hrs post treatment for 11 days relative to control; format: functional; parameters: scale not given: the % may be the effect or the level left
2-Hydroxyacid oxidase 1 [7] = molecular target: T2, 2-Hydroxyacid oxidase 1; assay: Inhibition of glycolate oxidase in mouse Agxt1-/- hepatocytes using glycolate as substrate assessed as reduction in oxalate production after 72 hrs by sulfonated-DCIP dye-based assay; format: cell-based
[8] = molecular target: T1, 2-Hydroxyacid oxidase 1 (Mus musculus); assay: Inhibition of glycolate oxidase in C57BL/6 Agxt1-/- mouse hepatocytes using glycolate as substrate assessed as relative oxalate level at 12.5 uM after 24 hrs; format: cell-based
In short: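 Primary hepatocytes were isolated from male C57BL/6 Agxt1-/- mouse liver by in situ collagenase perfusion. They were plated at 3.0x10^5 cells/well in supplemented Williams E with 5% FBS, then switched after 5 h to serum-free medium and treated in the presence of 5 mM glycolate. Medium was collected at 24 h, or 48 and 72 h for dose-response. Oxalate was read by oxalate oxidase/HRP (MBTH/DMAB) at 595 nm relative to control.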

2-Hydroxyacid oxidase 1 [9] = molecular target: T2, 2-Hydroxyacid oxidase 1; assay: Inhibition of glycolate oxidase in mouse Agxt1-/- hepatocytes using glycolate as substrate assessed as reduction in oxalate production after 48 hrs by sulfonated-DCIP dye-based assay; format: cell-based

| fold change (FC) [1] | inhibition [2] | IC50 (2-Hydroxyacid oxidase 1 [3]) | Compound | also measured |
| --- | --- | --- | --- | --- |
| 1.02 | 22.8% | – | O=C(O)c1ccc(-c2ccoc2)cc1O | – |
| – | 14.9% | – | Nc1ccc(C(=O)O)c(O)c1 | – |
| 1 | 28.7% | – | O=Cc1ccc(-c2ccc(C(=O)O)c(O)c2)s1 | – |
| 0.98 | 0% | – | O=Cc1ccc(-c2ccc(C(=O)O)c(CO)c2)o1 | – |
| 0.83 | 50.9% | 19.5 µM | COc1cccc(-c2ccc(C(=O)O)c(O)c2)c1 | – |
| – | 26.2% | – | O=Cc1ccc(-c2ccc3cc(O)c(C(=O)O)cc3c2)o1 | – |
| 1.11 | 83.4% | 10.4 µM | O=C(O)c1ccc(-c2ccc(OCc3ccccc3)cc2)cc1O | – |
| 0.74 | 35.4% | 32.5 µM | O=C(O)c1ccc(-c2cccs2)cc1O | – |
| 0.82 | 61.3% | 13.5 µM | O=C(O)c1ccc(-c2ccc(O)cc2)cc1O | – |
| 0.88 | 98% | 4.6 µM | O=C(O)c1cc(-c2ccc(CO)o2)ccc1O | – |
| 0.89 | 28.1% | – | CC(=O)c1ccc(-c2ccc(C(=O)O)c(O)c2)s1 | – |
| 0.88 | 22.7% | – | O=C(O)c1ccc(-c2ccncc2)cc1O | – |

The next lines start with the molecule.

| Compound | fold change (FC) [1] | inhibition [2] | IC50 (2-Hydroxyacid oxidase 1 [3]) | also measured |
| --- | --- | --- | --- | --- |
| COc1ccc(COc2ccc(-c3ccc(O)c(C(=O)O)c3)cc2)cc1 | 1.07 | 83.8% | 9.5 µM | – |
| O=C(O)c1ccc(Cl)cc1O | – | 20.8% | – | – |
| O=C(O)c1ccc(-c2ccccc2COc2cccc(C(F)(F)F)c2)cc1O | 0.62 | 98.6% | 4.4 µM | inhibition [4]: 30% |
| O=C(O)c1cc(-c2ccccc2COc2cc(F)cc(F)c2)ccc1O | 0.92 | 84.5% | 5.8 µM | – |
| O=C(O)c1cc(-c2ccccc2COc2cccc(C(F)(F)F)c2)ccc1O | 0.68 | 96.2% | 3.5 µM | inhibition [4]: 30% |
| O=C(O)c1cc2ccccc2c(/N=N/c2c(O)cc(S(=O)(=O)O)c3ccccc23)c1O | 1.11 | 75.1% | – | – |
| O=C(O)c1ccc(-c2ccccc2COc2cc(F)cc(F)c2)cc1O | 0.72 | 77.7% | 8.3 µM | – |
| Nc1ccc(O)c(C(=O)O)c1 [MESALAMINE] | 0.88 | 71.9% | 7.8 µM | – |
| O=C(O)c1cc([N+](=O)[O-])c(-c2ccco2)cc1O | 0.86 | 5.9% | – | – |
| N[C@@H](CCC(=O)Nc1ccc(O)c(C(=O)O)c1)C(=O)O | – | 7.8% | – | – |
| O=C(O)c1nnsc1Sc1ccc(Cl)cc1 | – | 34.8% | 43.5 µM | EC50 (2-Hydroxyacid oxidase 1 [5]): 25.3 µM; IC50 (2-Hydroxyacid oxidase 1 [6]): 43.5 µM; Ki (2-Hydroxyacid oxidase 1 [6]): 20.3 µM; Activity (Mus musculus): 30 - 50%; EC50 (2-Hydroxyacid oxidase 1 [7]): 34 µM; fold change (FC) [8]: 0.63; EC50 (2-Hydroxyacid oxidase 1 [9]): 33 µM |
| COc1cc(-c2ccc(C=O)o2)ccc1C(=O)O | 0.82 | 0% | – | – |
| O=C(O)c1cc(Sc2nnnn2-c2ccccc2)c2ccccc2c1O | 0.99 | 75.3% | 11.1 µM | – |
